Consider eight molecules from ChEMBL document CHEMBL1126124, “3-Phenyl-4-hydroxyquinolin-2(1H)-ones: potent and selective antagonists at the strychnine-insensitive glycine site on the N-methyl-D-aspartate receptor complex” (J Med Chem, 1992).

For orientation: IC50 means the concentration needed to halve the response being measured. The low end stands for inhibition by little substance, the high end for a need for much substance. Broadly, the Ki is a measure of affinity in units of concentration, obtained from inhibition or displacement.

Test [1] addresses T1, Glutamate receptor ionotropic, NMDA 1 (Rattus norvegicus, UniProt P35439). Briefly: Inhibition of [3H]-MK-801 binding to a N-methyl-D-aspartic acid(NMDA) receptor in glycine-sensitive rat cortical membranes. It counts as cell membranes, Membrane.
Test [2] addresses T1, Glutamate receptor ionotropic, NMDA 1. Briefly: Ability to displace strychnine-insensitive [3H]glycine binding to rat cortical membranes. A digest of the protocol: (§1)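 Rat cortical membranes were prepared by a freeze/thaw Triton extraction. Incubation used [³H]glycine with 25 μg membrane fragments on ice for 1 h, ended by rapid filtration through GF/B filters. Nonspecific binding was defined with 100 μM D-serine.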

Test [3] concerns the target Glutamate NMDA receptor. Briefly: Ability to displace strychnine-insensitive [3H]glycine binding to N-methyl-D-aspartate glutamate receptor of rat cortical membranes. The method, boiled down:
as §1

The target of test [4] is Glutamate NMDA receptor. Briefly: Inhibition of [3H]MK-801 binding to a N-methyl-D-aspartate glutamate receptor in glycine-sensitive rat cortical membranes. Format: cell membranes, Membrane. The method, boiled down:
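Well-washed rat cortical membranes were given an added freeze/thaw step. [³H]MK-801 (2.5 nM) binding was run with 1 μM glutamate and 0.2 μM glycine for 2 h at 27 °C, then stopped by filtration. Nonspecific binding was defined with 0.5 μM MK-801. Values are IC50.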

Take `O=C(O)c1cc(O)c2c(Cl)cc(Cl)cc2n1`: in test [1], the IC50 was found to be 860 nM. In test [2], this molecule yielded a Ki of 40 nM.
In turn, `O=c1[nH]c2cc(Cl)cc(Cl)c2c(O)c1-c1ccc([N+](=O)[O-])cc1` gave a Ki in test [2] of 860 nM.
Turning to `COc1ccc(-c2c(O)nc3cc(Cl)cc(Cl)c3c2O)cc1`, on Glutamate NMDA receptor [3], the Ki was 67 nM. Moreover, at Glutamate NMDA receptor [4], the half-inhibitory concentration (IC50) was determined as 1230 nM.
`O=c1[nH]c2ccccc2c(O)c1-c1ccccc1` returned an IC50 in test [1] of 7290 nM.
Take `Cc1ccc(-c2c(O)nc3cc(Cl)cc(Cl)c3c2O)cc1`: the IC50 in test [1] came to 550 nM. This molecule yielded a Ki in test [2] of 300 nM.
For the molecule `Oc1nc2cc(Cl)cc(Cl)c2c(O)c1-c1ccccc1`, on Glutamate NMDA receptor [3], the affinity corresponds to a Ki of 57 nM. At Glutamate NMDA receptor [4], this molecule yielded an IC50 of 220 nM.
Taken in the same sequence, the figures for `Oc1ccc(-c2c(O)nc3cc(Cl)cc(Cl)c3c2O)cc1` were 13 nM and 110 nM.
`Nc1ccc(-c2c(O)nc3cc(Cl)cc(Cl)c3c2O)cc1` gave an IC50 in test [1] of 210 nM. This molecule also returned a Ki in test [2] of 18 nM.
